Data: ChEMBL document CHEMBL1132359, “Thiazolothiazepine inhibitors of HIV-1 integrase” (J Med Chem, 1999)
pEC50, pIC50: −log10 of the molar value.

Tests used:
CCRF-CEM [1] = experiment: The compound was tested for inhibitory activity against HIV-1; type: functional, cell-based; details: Homo sapiens
[2] = molecular target: T1, Human immunodeficiency virus type 1 integrase (Human immunodeficiency virus 1, UniProt Q7ZJM1); experiment: Inhibition of the 3'-end joining activity of HIV-1 integrase
Summary of the method: (§1)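 Then 20 nM 5′-32P-labeled linear oligonucleotide substrate added and incubated a further 1 h. Products separated on denaturing 20% polyacrylamide/urea gel and quantified by phosphorimaging. IC50 read from a plot of percent inhibition versus concentration.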

[3] = molecular target: T1, Human immunodeficiency virus type 1 integrase; experiment: Inhibition of the 3'-processing activity of HIV-1 integrase; summary of the method: as §1
CCRF-CEM [4] = experiment: Tested for cytotoxicity in CEM cells; type: functional; details: Homo sapiens
CCRF-CEM [5] = experiment: The compound was tested for cytotoxicity against HIV-1 infected CEM cells; type: functional; details: Homo sapiens
CCRF-CEM [6] = experiment: The compound was tested for inhibitory activity against HIV-1 infected CEM cells; type: functional, cell-based; details: Homo sapiens

T1 sequence (Q7ZJM1 whole entry): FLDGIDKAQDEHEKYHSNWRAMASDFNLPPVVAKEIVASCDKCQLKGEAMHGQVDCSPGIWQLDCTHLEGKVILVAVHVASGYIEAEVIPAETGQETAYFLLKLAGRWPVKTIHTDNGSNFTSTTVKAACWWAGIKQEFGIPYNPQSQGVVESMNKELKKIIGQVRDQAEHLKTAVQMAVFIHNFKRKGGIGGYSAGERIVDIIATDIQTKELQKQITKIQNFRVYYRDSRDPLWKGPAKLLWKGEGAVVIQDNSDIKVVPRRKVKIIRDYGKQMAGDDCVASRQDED

Row | Structure (SMILES) | pEC50 (CCRF-CEM [1]) | pIC50 [2] | pIC50 [3] | CC50 (CCRF-CEM [4]) | CC50 (CCRF-CEM [5]) | pEC50 (CCRF-CEM [6])
1 | COc1cc2c(cc1OC)C(=O)N1CCCC1CS2 (stereo unspecified) | < 3.70 | < 3.00 | < 3.00 | > 200 µM | – | –
2 | COc1ccc2c(c1)C(=O)N1CSCC1C(=O)S2 (stereo unspecified) | < 3.70 | 3.81 | 3.81 | > 200 µM | – | –
3 | Cc1ccc2c(c1)C(=O)N1CCSC1C(=O)S2 (stereo unspecified) | – | 4.26 | 4.19 | – | – | –
4 | O=C1Sc2ccc(Cl)cc2C(=O)N2C[S+]([O-])CC12 (stereo unspecified) | – | 3.55 | 3.59 | – | – | –
5 | CC(=O)OC1Sc2ccccc2C(=O)N2CCCC12 (stereo unspecified) | < 3.70 | < 3.00 | < 3.00 | > 200 µM | – | –
6 | O=C1Sc2ccc(Cl)cc2C(=O)N2CSCC12 (stereo unspecified) | < 4.00 | 3.80 | 3.80 | > 100 µM | – | –
7 | O=C1Sc2ccccc2C(=O)N2CCSC12 (stereo unspecified) | – | 3.84 | 3.96 | – | > 200 µM | 3.97
8 | COC1Sc2ccccc2C(=O)N2CCCC12 (stereo unspecified) | < 3.70 | < 3.00 | < 3.00 | > 200 µM | – | –
9 | O=C1Sc2ccccc2C(=O)N2CCCCC12 (stereo unspecified) | < 3.70 | 3.46 | 3.39 | > 200 µM | – | –
10 | O=C1Sc2ccccc2Cn2cccc21 | 3.84 | 3.52 | 3.23 | > 200 µM | – | –
11 | O=C1c2ccccc2SC(O)C2CCCN12 (stereo unspecified) | < 3.70 | < 3.00 | < 3.00 | > 200 µM | – | –
12 | COc1cc2c(cc1OC)C(=O)N1CCCC1C(=O)S2 (stereo unspecified) | < 3.70 | < 3.00 | < 3.00 | > 200 µM | – | –
13 | O=C1Sc2ccccc2C(=O)N2COCC12 (stereo unspecified) | – | < 3.48 | < 3.48 | – | – | –
14 | CN1CCN(Cc2ccc3n2Cc2ccccc2SC3c2ccccc2)CC1 (stereo unspecified) | – | < 3.00 | < 3.00 | – | – | –
15 | COc1cc2c(cc1OC)C(=O)N1CSCC1C(=O)S2 (stereo unspecified) | < 4.30 | 3.48 | 3.17 | > 50 µM | – | –
16 | O=C1Sc2ccc(Cl)cc2C(=O)N2CCSC12 (stereo unspecified) | < 4.30 | 3.92 | 3.82 | > 50 µM | – | –

Row | Structure (SMILES) | pEC50 (CCRF-CEM [1]) | pIC50 [2] | pIC50 [3] | CC50 (CCRF-CEM [4]) | CC50 (CCRF-CEM [5]) | pEC50 (CCRF-CEM [6])
17 | O=C1Sc2ccccc2C(=O)N2CSCC12 (stereo unspecified) | < 3.70 | 3.64 | 3.68 | > 200 µM | – | –
18 | O=C1Sc2ccc(Br)cc2C(=O)N2CCSC12 (stereo unspecified) | – | 4.32 | 4.24 | – | – | –
19 | O=C1Sc2ccccc2C(=O)N2C[S+]([O-])CC12 (stereo unspecified) | – | 3.67 | 3.70 | – | – | –
20 | O=C1c2ccccc2SC(O)(c2ccccc2)C2CCCN12 (stereo unspecified) | – | < 3.00 | < 3.00 | – | – | –
21 | O=C1Sc2cc3ccccc3cc2C(=O)N2CSCC12 (stereo unspecified) | 3.55 | 4.00 | 4.04 | > 316 µM | – | –
22 | Cc1ccc2c(c1)C(=O)N1CSCC1C(=O)S2 (stereo unspecified) | – | 4.20 | 4.28 | 35 µM | – | –
23 | O=C1Sc2cc([N+](=O)[O-])ccc2C(=O)N2CSCC12 (stereo unspecified) | < 4.30 | 4.00 | 4.05 | > 50 µM | – | –
24 | CN(C)Cc1ccc2n1Cc1ccccc1SC2c1ccc(F)cc1 (stereo unspecified) | – | < 3.00 | < 3.00 | – | – | –
25 | O=C1c2ccccc2SCC2CSC(c3ccccc3)N12 (stereo unspecified) | – | 3.42 | 3.43 | – | – | –
26 | CCOC(=O)C1Sc2ccccc2Cn2cccc21 (stereo unspecified) | – | < 3.00 | < 3.00 | – | – | –
27 | CN1CCN(C2Sc3ccccc3C(=O)N3CCCC23)CC1 (stereo unspecified) | < 3.90 | < 3.00 | < 3.00 | > 125 µM | – | –
28 | O=C1Sc2cc3ccccc3cc2C(=O)N2CCSC12 (stereo unspecified) | 4.22 | 4.33 | 4.40 | > 316 µM | – | –
29 | O=C1Sc2ccc(Br)cc2C(=O)N2CSCC12 (stereo unspecified) | < 3.70 | 4.13 | 4.06 | > 200 µM | – | –
30 | COc1ccc2c(c1)C(=O)N1C[S+]([O-])CC1C(=O)S2 (stereo unspecified) | – | 3.85 | 4.07 | – | – | –
31 | Cc1ccc2c(c1)C(=O)N1CC[S+]([O-])C1C(=O)S2 (stereo unspecified) | < 4.00 | 3.23 | 3.23 | > 100 µM | – | –
